{"data": "Published values gathered from unrelated publications", "TPR": "Trypanothione reductase (TPR, Trypanosoma cruzi, UniProt P28593)", "BCHE": "Cholinesterase (BCHE, Homo sapiens, UniProt P06276)", "PROK": "Proteinase K (PROK, Engyodontium album, UniProt P06873)", "note": "Compare with care: the assays were run in different laboratories."}
{"SMILES": "Cc1cc(C)c2[nH]c(=O)c(CN(CCO)C(=S)Nc3ccc(N4CCOCC4)cc3)cc2c1", "target": "Beta-glucuronidase (uidA, Escherichia coli, UniProt P05804)", "test": "enzyme activity, inhibitor", "measurement": "EC50", "value": "3.1 µM"}
{"SMILES": "Cc1cc(O)cc(C)c1C[C@H](N)C(=O)N[C@H](C)C(=O)N[C@@H](Cc1ccccc1)C(=O)N[C@@H](CCCN)C(N)=O", "target": "Mu-type opioid receptor (OPRM1, Cavia porcellus, UniProt P97266)", "test": "ligand displacement, radioligand", "conditions": "cell membranes", "measurement": "Ki", "value": "3.3e-05 µM"}
{"SMILES": "c1ccc(CCCN2CCN(CCOC(c3ccccc3)c3ccccc3)CC2)cc1", "target": "TPR", "test": "enzyme activity, inhibitor, absorbance", "measurement": "IC50", "value": "10.9 µM"}
{"SMILES": "C[C@H]1COC2=C1C(=O)C(=O)c1c2ccc2c1CCCC2(C)C", "target": "BCHE", "test": "enzyme activity, inhibitor", "measurement": "Ki", "value": "> 100 µM"}
{"SMILES": "O=C(O)c1ccccc1-c1c2cc(Br)c(=O)cc-2oc2[c]([Hg+])c(O)c(Br)cc12", "target": "PROK", "test": "binding, ITC", "measurement": "Kd", "value": "~3000 µM"}
{"SMILES": "CC(C)(O)[C@@H](Nc1nc(Cl)nc2c1ncn2[C@H]1[C@H](O)[C@H](O)[C@]2(CO)C[C@H]12)C1CC1", "target": "Muscarinic acetylcholine receptor M5 (CHRM5, Homo sapiens, UniProt P08912)", "test": "ligand displacement, radioligand", "measurement": "Ki", "value": "2.73 µM"}
{"SMILES": "c1ccc2c(c1)CCc1ccccc1C2OCCN1CCNCC1", "target": "TPR", "test": "enzyme activity, inhibitor, absorbance", "measurement": "IC50", "value": "51.5 µM"}
{"SMILES": "O=C(Nc1cccc(-c2ccn3c(CC4CC4)nnc3c2C(F)(F)F)c1)c1ccc(S(=O)(=O)F)cc1", "target": "Metabotropic glutamate receptor 3 (GRM3, Homo sapiens, UniProt Q14832)", "test": "calcium signal, agonist", "measurement": "EC50", "value": "> 50.1 µM"}
{"SMILES": "CC(=O)Nc1ccc(O)cc1", "target": "Ribosyldihydronicotinamide dehydrogenase [quinone] (NQO2, Homo sapiens, UniProt P16083)", "test": "enzyme activity, inhibitor", "measurement": "Ki", "value": "> 1000 µM"}
{"SMILES": "C[C@H](NC(=O)Cc1ccccc1)C(=O)N[C@H](Cc1c[nH]c2ccccc12)C(=O)NCCc1ccccc1", "target": "Bombesin receptor subtype-3 (Brs3, Mus musculus, UniProt O54798)", "test": "calcium signal, agonist, fluorescence", "measurement": "EC50", "value": "0.0333 µM"}
{"SMILES": "Cn1cc(-c2cccc(N3CCc4c(sc5c4CC(C)(C)C5)C3=O)c2CO)cc(Nc2ccncn2)c1=O", "target": "Tyrosine-protein kinase Fgr (FGR, Homo sapiens, UniProt P09769)", "test": "enzyme activity, inhibitor, FRET", "measurement": "Ki", "value": "> 1.11 µM"}
{"SMILES": "OC[C@H]1O[C@H]([S-])[C@H](O)[C@@H](O)[C@@H]1O.[Au+]", "target": "Tyrosine-protein phosphatase non-receptor type 12 (PTPN12, Homo sapiens, UniProt Q05209)", "test": "enzyme activity, inhibitor, fluorescence", "measurement": "IC50", "value": "8 µM"}
{"SMILES": "C/C=C1\\NC(=O)[C@@H](NC(=O)[C@@H](NC(=O)C/C(=C/Cl)CC)C(C)C)[C@@H](C)OC(=O)[C@H](C(C)C)NC(=O)[C@H](Cc2ccc(O)cc2)N(C)C(=O)[C@H](Cc2ccccc2)N2C(=O)[C@H](CC[C@H]2O)NC1=O", "target": "PROK", "test": "enzyme activity, inhibitor, fluorescence", "measurement": "IC50", "value": "> 5 µM"}
{"SMILES": "[O-]/[N+](=C\\c1ccc2cccc(O)c2n1)Cc1ccccc1", "target": "BCHE", "test": "enzyme activity, inhibitor", "conditions": "pH 7", "measurement": "Ki", "value": "0.0043 µM"}
{"SMILES": "C=CCn1c2cc(OC(=O)CCCCN3CCN(Cc4cccc(C)c4)CC3)ccc2c2ccnc(C)c21", "target": "BCHE", "test": "enzyme activity, inhibitor, Ellman", "measurement": "IC50", "value": "0.251 µM"}
